Measured values reported in article PMC4696769 (Biochemistry, 2015).
Values joined by “and” are separate entries in the source; they are usually repeats but may differ in a detail not shown here. Equal entries are not always repeated. One block for each molecule: values may come before it.

Experiments:
WT AKR1D1 [1] = target: T1, WT AKR1D1 (Homo sapiens, UniProt P51857); test: Steady-state kinetic analysis of steroid reduction; format: biochemical; conditions: for kcat: pH 7.0, 37 °C, 7.2 μM NADPH; for Ki: Ki (substrate inhibition; dissociation constant for substrate from the E-NADP+ complex)
WT AKR1D1 [2] = target: T1, WT AKR1D1; test: Multiple turnover reactions, stopped-flow transient kinetics; format: biochemical; conditions: 10 mM potassium phosphate buffer, pH 7, 37 °C
How it was run: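 Multiple-turnover reactions in stopped-flow. […] Both solutions in 10 mM KPi pH 7.0 with 4% acetonitrile at 37 °C. […] At least three traces averaged, fit to a linear or burst-plus-linear equation giving pseudo-first-order kburst and […] kss.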

P133R AKR1D1 [3] = target: T2, P133R AKR1D1 (Homo sapiens, UniProt P51857, P133R); test: Steady-state kinetic analysis of steroid reduction; conditions: for kcat: P133R
WT AKR1D1 [4] = target: T1, WT AKR1D1; test: Steroid binding, quenching of energy transfer band of E·NADPH complex
P133R AKR1D1 [5] = target: T2, P133R AKR1D1; test: as above
P133R AKR1D1 [6] = target: T2, P133R AKR1D1; test: Multiple turnover reactions, stopped-flow transient kinetics; format: biochemical; conditions: 10 mM potassium phosphate buffer, pH 7, 37 °C
P133R AKR1D1 [7] = target: T2, P133R AKR1D1; test: Cofactor binding, quenching of intrinsic protein fluorescence; conditions: pH 7.0, 37 °C
WT AKR1D1 [8] = target: T1, WT AKR1D1; test: as above; conditions: pH 7.0, 37 °C
P133R AKR1D1 [9] = target: T2, P133R AKR1D1; test: Ligand chase experiment of cofactor; format: binding
WT AKR1D1 [10] = target: T1, WT AKR1D1; test: Ligand chase experiment of cofactor; format: binding; conditions: pH 7.0, 37 °C
[11] = substrate: CC(C)CCC[C@@H](C)[C@H]1CC[C@H]2[C@@H]3[C@H](O)CC4=CC(=O)CC[C@]4(C)[C@H]3CC[C@]12C; test: purified protein, by the assay type; conditions: other: P133R, pH 7.0, 37.0 °C

T1 sequence (P51857 whole entry): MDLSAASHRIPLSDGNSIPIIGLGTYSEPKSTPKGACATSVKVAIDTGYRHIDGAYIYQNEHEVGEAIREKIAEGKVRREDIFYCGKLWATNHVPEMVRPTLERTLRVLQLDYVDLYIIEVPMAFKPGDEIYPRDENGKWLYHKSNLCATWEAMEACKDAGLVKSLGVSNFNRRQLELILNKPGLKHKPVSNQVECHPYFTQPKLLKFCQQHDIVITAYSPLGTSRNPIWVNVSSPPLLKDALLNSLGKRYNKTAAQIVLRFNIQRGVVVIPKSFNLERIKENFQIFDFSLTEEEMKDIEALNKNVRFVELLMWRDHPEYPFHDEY

Molecule: CC(C)CCC[C@@H](C)[C@H]1CC[C@H]2[C@@H]3[C@H](O)CC4=CC(=O)CC[C@]4(C)[C@H]3CC[C@]12C [7α-hydroxycholest-4-en-3-one]
kcat (WT AKR1D1 [1]; 10 mM KPi): 0.017 ± 0.001 s⁻¹
kcat (WT AKR1D1 [1]; 100 mM KPi): 0.020 ± 0.002 s⁻¹
Ki (WT AKR1D1 [1]; 10 mM KPi): 55 ± 14 µM
Ki (WT AKR1D1 [1]; 100 mM KPi): 46 ± 18 µM
kss (WT AKR1D1 [2]): 0.010 ± 0.002 s⁻¹
Ki (P133R AKR1D1 [3]): 51 ± 27 µM
kcat WT/P133R (P133R AKR1D1 [3]; 10 mM KPi): 10
kcat WT/P133R (P133R AKR1D1 [3]; 100 mM KPi): 6.7
kcat/Km WT/P133R (fold decrease in catalytic efficiency) (P133R AKR1D1 [3]; 100 mM KPi): 13 and 13.3
kcat (P133R AKR1D1 [3]; 10 mM KPi): 0.0017 ± 0.0001 s⁻¹
kcat (P133R AKR1D1 [3]; 100 mM KPi, apparent value, enzyme not saturated with NADPH): 0.0030 ± 0.0005 s⁻¹
Kd (WT AKR1D1 [4]): 2200 ± 300 nM
Kd (P133R AKR1D1 [5]): 13.6 ± 1.9 µM
kss (P133R AKR1D1 [6]): 0.004 ± 0.001 s⁻¹

Kd (P133R AKR1D1 [7]; 10 mM KPi): 28.4 ± 1.9 µM
Kd (P133R AKR1D1 [7]; 100 mM KPi): 34.5 ± 3.8 µM
Kd (WT AKR1D1 [8]; 10 mM KPi): 24.8 ± 1.7 µM
Kd (WT AKR1D1 [8]; 100 mM KPi): 34.8 ± 3.5 µM
Molecule: NC(=O)C1=CN([C@@H]2O[C@H](COP(=O)(O)OP(=O)(O)OC[C@H]3O[C@@H](n4cnc5c(N)ncnc54)[C@H](O)[C@@H]3O)[C@@H](O)[C@H]2O)C=CC1 [NADH]

Kd (P133R AKR1D1 [7]; 10 mM KPi): 0.08 ± 0.006 µM
Kd (P133R AKR1D1 [7]; 100 mM KPi): 27.1 ± 1.3 µM
koff (rate of NADP+ release) (P133R AKR1D1 [9]; 10 mM KPi): 8.9 ± 0.2 s⁻¹
koff (rate of NADP+ release) (P133R AKR1D1 [9]; 100 mM KPi, too fast for instrument (dead time ~1.8 ms)): >50 s⁻¹
koff (rate of NADP+ release) (WT AKR1D1 [10]; 10 mM KPi): 0.164 ± 0.007 s⁻¹
koff (rate of NADP+ release) (WT AKR1D1 [10]; 100 mM KPi): 0.28 s⁻¹ and 0.276 ± 0.008 s⁻¹
Kd (WT AKR1D1 [8]; 10 mM KPi): 0.0043 ± 0.0006 µM
Kd (WT AKR1D1 [8]; 100 mM KPi): 0.237 ± 0.005 µM
Molecule: NC(=O)c1ccc[n+]([C@@H]2O[C@H](COP(=O)([O-])OP(=O)(O)OC[C@H]3O[C@@H](n4cnc5c(N)ncnc54)[C@H](OP(=O)(O)O)[C@@H]3O)[C@@H](O)[C@H]2O)c1 [NADP^+]

kss (WT AKR1D1 [2]): 0.048 ± 0.001 s⁻¹
reduction in Kd versus 7α-hydroxycholest-4-en-3-one (WT AKR1D1 [4]; WT): 4 fold
kss (P133R AKR1D1 [6]): 0.040 ± 0.001 s⁻¹
Molecule: C[C@]12CCC(=O)C=C1CC[C@@H]1[C@@H]2C(=O)C[C@@]2(C)[C@H]1CC[C@]2(O)C(=O)CO [cortisone]

Kd (WT AKR1D1 [4]): 3700 ± 200 nM
Kd (P133R AKR1D1 [5]): 14.2 ± 1.3 µM
Molecule: CC(C)(C)NC(=O)[C@H]1CC[C@H]2[C@@H]3CC[C@H]4NC(=O)C=C[C@]4(C)[C@H]3CC[C@]12C [finasteride]

B1: P133R AKR1D1 (Homo sapiens; P133R) (protein)
chain: MDLSAASHRIPLSDGNSIPIIGLGTYSEPKSTPKGACATSVKVAIDTGYRHIDGAYIYQNEHEVGEAIREKIAEGKVRREDIFYCGKLWATNHVPEMVRPTLERTLRVLQLDYVDLYIIEVPMAFKPGDEIYRRDENGKWLYHKSNLCATWEAMEACKDAGLVKSLGVSNFNRRQLELILNKPGLKHKPVSNQVECHPYFTQPKLLKFCQQHDIVITAYSPLGTSRNPIWVNVSSPPLLKDALLNSLGKRYNKTAAQIVLRFNIQRGVVVIPKSFNLERIKENFQIFDFSLTEEEMKDIEALNKNVRFVELLMWRDHPEYPFHDEY
Km ([11]; 10 mM KPi): 2.4 ± 0.7 (WT/P133R 0.42) μM
Km ([11]; 100 mM KPi, apparent value): 1.0 ± 0.4 (WT/P133R 0.5) μM
